From publication PMC7425103 (Drug Design, Development and Therapy, 2020) come the findings set out here.

Holding throughout (assay type): cell-based, human
For assay [1], the system named is MCF-7 cell line. Kind of assay: Cell cycle analysis by DNA flow cytometry. The settings on record: MCF-7, at IC50. A general note: Flow cytometry measures light scatter and fluorescence of single cells or particles in a stream.
Assay [2] concerns Hep G2 (hepatocellular liver carcinoma) cell line. The experiment in a line: MTT anticancer. The settings on record: ratio of IC50 values vs reference CA-4.
The subject of assay [3] is MCF-7 (breast cancer) cell line. Kind of assay: MTT anticancer. The settings on record: ratio of IC50 values vs reference CA-4. Summed up:
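ATCC MCF-7 cells were grown in DMEM with 10% FBS and penicillin/streptomycin. After trypsin detachment they were seeded at 1000–2000 cells/well and held 34 hours at 37°C in 5% CO2. Test compound was added at 0.1, 1, 10, 25 and 100 μM for 72 hours. Then 5% MTT was added for 2 h at 37°C, formazan was dissolved in isopropanol, and absorbance was read at 570 nm. Viability was expressed as % of control and IC50 derived by curve fitting.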

Assay [4] has as its system MCF-7 cell line. The experiment in a line: Annexin V-FITC/PI staining apoptosis assay. Particulars: MCF-7, at IC50, 24 hours. Summed up:
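MCF-7 cells were seeded at 4 x 10^6/well and exposed to the test compound for 24 hours. Cells were washed three times with ice-cold PBS and resuspended in PBS. They were then stained with Annexin V-FITC and PI from a kit for 15 minutes at room temperature in the dark, and analysed by flow cytometry.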

Turning to `COc1cc(/C=C/C(=O)c2ccc(NC(=O)c3ccccc3CN3C(=O)c4ccccc4C3=O)cc2)cc(OC)c1OC` [Compound 7j, (E)-2-((1,3-Dioxoisoindolin-2-Yl)Methyl)-N-(4-(3-(3,4,5-Trimethoxyphenyl)Acryloyl)Phenyl)Benzamide], in assay [1], the “apoptosis at preG1 phase, times higher than entinostat” value is 1.04 times; the “cell accumulation percentage at G2/M phase, fold higher than CA-4” value came out at 1.05 fold; the “percentage of cells at G2/M, folds higher than entinostat” value worked out at 1.53 fold. For the same molecule, the “fold anticancer activity relative to CA-4, Hep G2” value in assay [2] is given as 4.51 fold. Also, the “fold anticancer activity relative to CA-4, MCF-7” value in assay [3] is 2.57 fold. Further, in assay [4], the “cell necrosis, fold increase compared to untreated control” value amounted to 2.09 fold; the “early apoptotic cell population, fold more than untreated control” value turned out to be 14.36 fold; the “late apoptotic cells population, folds increase vs untreated control” value is 44.60 fold.
